Measurements reported in ChEMBL document CHEMBL1122414, “Anilides related to substituted benzamides. Potential antipsychotic activity of N-(4-amino-5-chloro-2-methoxyphenyl)-1-(phenylmethyl)-4-piperidinecarboxamide” (1983).

Columns and labels:
Mus musculus [1] = experiment: Antagonistic activity against apomorphine induced climbing in CD-1 mice, after oral administration; assay type: functional
Method in brief: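 Male CD-1 mice (20–25 g), usually four groups of five, dosed orally with graded doses or vehicle 30 min before submaximal apomorphine (1 mg/kg sc). Climbing scored 10, 20 and 30 min later (modified Protais method). ED50 with 95% confidence limits by Litchfield–Wilcoxon.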

Rattus norvegicus [2] = experiment: Antagonistic activity against apomorphine induced delay in gastric emptying in Wistar rats, after subcutaneous administration; settings: Stomach, sc
Rattus norvegicus [3] = experiment: Antagonism of amphetamine induced syereotyped behavior after intraperitoneal administration to CD rats; settings: ip
Rattus norvegicus [4] = experiment: Evaluation of HVA levels in striatum after subcutaneous administration to Hooded Lister rats; settings: sc
Rattus norvegicus [5] = experiment: Increase in intragastric pressure after subcutaneous administration to Wistar rats; 5-50
Rattus norvegicus [6] = experiment: Evaluation of prolactin levels in Hooded Lister rats after subcutaneous administration; settings: sc
Rattus norvegicus [7] = experiment: Evaluation of HVA levels in limbic system in Hooded Lister rats after subcutaneous administration; settings: sc
Mus musculus [8] = experiment: Antagonistic activity against apomorphine induced climbing in CD-1 mice at 2 mg/kg after oral administration; assay type: functional
Method in brief: (§1)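 Male CD-1 mice (20–25 g), usually groups of five, given oral compound or vehicle 30 min before apomorphine 1 mg/kg sc. Climbing scored at 10, 20 and 30 min. Percent antagonism at the quoted dose.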

Mus musculus [9] = experiment: Percent antagonistic activity against apomorphine induced climbing in CD-1 mice at 0.5 mg/kg after oral administration; assay type: functional; method in brief: as §1
Rattus norvegicus [10] = experiment: Increase in intragastric pressure after subcutaneous administration to Wistar rats

Structure (SMILES) | ED50 (Mus musculus [1]) [mg/kg] | further results
COc1cc(N)c(Cl)cc1NC(=O)C1CCN(Cc2ccc(OCc3ccccc3)cc2)CC1 | > 4 | –
COc1cc(N)c(Cl)cc1NC(=O)C1CCN(CC2CCCC2)CC1 | > 10 | –
COc1cc(N)c(Cl)cc1NC(=O)C1CCN(Cc2cccs2)CC1 | – | Inhibition (Mus musculus [1]): 77%
CCC(CC)CN1CCC(C(=O)Nc2cc(Cl)c(N)cc2OC)CC1 | > 10 | –
CCN1CCC(C(=O)Nc2cc(Cl)c(N)cc2OC)CC1 | > 10 | –
COc1cc(N)c(Cl)cc1NC(=O)C1CCN(Cc2ccc(C)c(C)c2)CC1 | > 8 | –
COc1cc(N)c(Cl)cc1NC(=O)C1CCN(Cc2cccc(C)c2)CC1 | 2.4 | –
COc1cc(N)c(Cl)cc1NC(=O)C1CCN(Cc2ccc(F)cc2)CC1 | 0.6 | –
COc1cc(N)c(Cl)cc1NC(=O)C1CCN(CC2CCCCC2)CC1 | 2.9 | –
COc1cc(N)c(Cl)cc1NC(=O)C1CCN(Cc2ccccc2F)CC1 | > 4 | –
COc1cc(N)c(Cl)cc1NC(=O)C1CCN(Cc2ccccc2)CC1 | 0.5 | ED50 (Rattus norvegicus [2]): > 50 mg/kg; ED50 (Rattus norvegicus [3]): 0.25 mg/kg; ED50 (Rattus norvegicus [4]): 0.4 mg/kg; ED50 (Rattus norvegicus [5]): > 50 mg/kg; ED50 (Rattus norvegicus [6]): 0.5 mg/kg; ED50 (Rattus norvegicus [7]): 0.5 mg/kg
COc1cc(N)c(Cl)cc1NC(=O)C1CCN(CC2CCC2)CC1 | > 10 | –
COc1cc(N)c(Cl)cc1NC(=O)C1CCN(Cc2ccc(Cl)cc2)CC1 | 1.2 | –
COc1cc(N)c(Cl)cc1NC(=O)C1CCN(C/C=C/c2ccccc2)CC1 | > 10 | –
CCCCN1CCC(C(=O)Nc2cc(Cl)c(N)cc2OC)CC1 | > 10 | –
CCCCCCCN1CCC(C(=O)Nc2cc(Cl)c(N)cc2OC)CC1 | > 10 | –
COc1cc(N)c(Cl)cc1NC(=O)C1CCN(CC2CC2)CC1 | > 10 | –
CCOc1ccc(CN2CCC(C(=O)Nc3cc(Cl)c(N)cc3OC)CC2)cc1 | 6.3 | –
COc1cc(N)c(Cl)cc1NC(=O)C1CCN(Cc2ccc([N+](=O)[O-])cc2)CC1 | > 4 | –

Structure (SMILES) | ED50 (Mus musculus [1]) [mg/kg] | further results
CCCN1CCC(C(=O)Nc2cc(Cl)c(N)cc2OC)CC1 | > 10 | –
COc1cc(N)c(Cl)cc1NC(=O)C1CCN(Cc2cccc(F)c2)CC1 | – | inhibition in vivo at 2 mg/kg (Mus musculus [8]): 58%
COc1cc(N)c(Cl)cc1NC(=O)C1CCN(Cc2ccccc2C)CC1 | – | inhibition in vivo at 2 mg/kg (Mus musculus [8]): 77%
COc1cc(N)c(Cl)cc1NC(=O)C1CCN(Cc2ccsc2)CC1 | 3.4 | –
COc1cc(N)c(Cl)cc1NC(=O)C1CCN(CCc2ccccc2)CC1 | > 10 | –
COc1cc(N)c(Cl)cc1NC(=O)C1CCN(C2CCCC2)CC1 | > 10 | –
COc1ccc(CN2CCC(C(=O)Nc3cc(Cl)c(N)cc3OC)CC2)cc1 | 0.9 | –
COc1cc(N)c(Cl)cc1NC(=O)C1CCN(Cc2cccc(Cl)c2)CC1 | > 4 | –
COc1cc(N)c(Cl)cc1NC(=O)C1CCN(Cc2ccc3c(c2)OCO3)CC1 | 4.3 | –
CCCCCCN1CCC(C(=O)Nc2cc(Cl)c(N)cc2OC)CC1 | > 10 | –
COc1cc(N)c(Cl)cc1NC(=O)C1CCN(CC2CCCCCC2)CC1 | > 10 | –
COc1cc(N)c(Cl)cc1NC(=O)C1CCN(Cc2ccc(C)cc2)CC1 | – | inhibition in vivo at 0.5 mg/kg (Mus musculus [9]): 50%
COc1cccc(CN2CCC(C(=O)Nc3cc(Cl)c(N)cc3OC)CC2)c1 | > 4 | –
COc1cc(N)c(Cl)cc1NC(=O)C1CCN(Cc2cccc(C#N)c2)CC1 | > 4 | –
COc1cc(N)c(Cl)cc1NC(=O)C1CCN(Cc2ccccc2Cl)CC1 | > 4 | –
CCCCCN1CCC(C(=O)Nc2cc(Cl)c(N)cc2OC)CC1 | > 10 | –
COc1cc(N)c(Cl)cc1NC(=O)C1CCN(Cc2ccc(O)cc2)CC1 | > 8 | –
COc1cc(N)c(Cl)cc1C(=O)NC1CCN(Cc2ccccc2)CC1 [CLEBOPRIDE] | 0.7 | lowest active dose (Rattus norvegicus [10]): 1 mg/kg; ED50 (Rattus norvegicus [2]): 0.11 mg/kg; ED50 (Rattus norvegicus [4]): 0.1 mg/kg; ED50 (Rattus norvegicus [6]): 0.14 mg/kg; ED50 (Rattus norvegicus [7]): 0.2 mg/kg
